Pf Dd2 growth: P. falciparum Dd2 growth inhibitors, primary screen, SYBR Green fluorescence, single dose replicates | 72 h; active compounds read low | activity change, % at 10 µM | 94,000 tested, 2.3% active | AID 1159554, 2015; in the data active = activity change below about -80%
GASC1 inh: inhibitors of GASC-1 (KDM4C) histone demethylase, primary screen, biochemical, single concentration HTS; Lysine-specific demethylase 4C (Homo sapiens), Q9H3R0; GST-KDM4C 2-372, H3K9me3 peptide, LANCE TR-FRET; inhibition, % at 12.5 µM; 96,000 tested, 0.15% active; AID 720574, 2013;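 active = mean replicate inhibition above about 25%, with at least 55% of replicates also reaching it, limit read from the data, passing the limit was not always enough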
Target sequence (Q9H3R0 2-372 limits assumed): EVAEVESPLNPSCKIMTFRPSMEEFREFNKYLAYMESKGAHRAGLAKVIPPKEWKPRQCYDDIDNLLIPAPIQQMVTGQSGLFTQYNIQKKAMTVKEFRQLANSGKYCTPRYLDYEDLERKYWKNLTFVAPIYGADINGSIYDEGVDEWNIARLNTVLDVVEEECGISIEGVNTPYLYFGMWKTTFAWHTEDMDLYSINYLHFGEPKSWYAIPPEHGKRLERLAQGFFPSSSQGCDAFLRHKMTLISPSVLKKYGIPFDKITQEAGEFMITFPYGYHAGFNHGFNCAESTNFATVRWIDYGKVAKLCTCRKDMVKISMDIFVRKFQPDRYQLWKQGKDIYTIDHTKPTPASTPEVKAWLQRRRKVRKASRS
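Material: GST-tagged GASC-1 (JMJD2C) catalytic fragment, aa 2-372 / Quantity: enzyme final amount 10 nM / Medium: HEPES buffer, pH 7.5, plus ascorbate / Doses: one test concentration per compound / Incubation: 30 min reaction, 60 min detection, RT / Measured by: LANCE TR-FRET / Read-out: inhibition from TR-FRET ratio decrease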
IDH1 R132H inh: inhibitors of IDH1 R132H reductase, primary screen, biochemical, plate reader, single point | Isocitrate dehydrogenase [NADP] cytoplasmic (Homo sapiens), O75874 | diaphorase/resazurin fluorescence, 60 min | inhibition, % at 10 µM | 70,000 tested, 0.18% active | AID 624101, 2012; in the data active = inhibition above about 34%;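 note: 0% = DMSO and 100% = no enzyme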
T cruzi growth: T. cruzi intracellular proliferation inhibitors, primary screen, cell-based, beta-gal Tulahuen parasites, NIH3T3 host, luminescence. inhibition, % at 8.34 µM. 77,000 tested, 5.9% active. T. cruzi beta-gal in NIH3T3, GalScreen luminescence, 90 h;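 active = mean inhibition above about 93%, with at least 55% of replicates each passing it, limit read from the data, passing the limit was not always enough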
* = called active by the depositor; . = no result shown; ! = not active in a repeat. Shown are actives, neighbours in structure and some others; about 5.9% of the full set was active somewhere.

SMILES	Pf Dd2 growth	GASC1 inh	IDH1 R132H inh	T cruzi growth
COc1cccc(NC(=O)Nc2ccc3c(c2)C(=O)N(C)C[C@@H](OC)[C@H](C)CN[C@@H](C)CO3)c1	-87*	-2	0	26
C[C@H](CO)N1C[C@H](C)[C@@H](CN(C)S(=O)(=O)c2ccccc2)OCCCC[C@H](C)Oc2ccc(NC(=O)Nc3ccc(C(F)(F)F)cc3)cc2C1=O	-43	0	1	87
COc1ccc(CN(C)C[C@H]2Oc3c(NC(=O)c4ccc(-c5nccs5)cc4)cccc3C(=O)N([C@@H](C)CO)C[C@H]2C)cc1	-82*	-1	-8	.
C[C@H](CO)N1C[C@H](C)[C@H](CN(C)Cc2ccc(Oc3ccccc3)cc2)Oc2ccc(NC(=O)CCCCCC(=O)Nc3ccccc3N)cc2CC1=O	-84*	0	.	27
CCCC(=O)N1CCC2(CC1)CN(Cc1ccncc1)[C@@H](CO)c1[nH]c3cc(OC)ccc3c12	-91*	0	.	.
CN(C)c1ccc2c(c1)[C@H]1C[C@H](CC(=O)NCCc3ccccc3)O[C@H](CO)[C@H]1O2	-68	18	-11	54
CC(C)CC#Cc1ccc2c(c1)O[C@H](CN(C)CC1CCOCC1)[C@@H](C)CN([C@H](C)CO)S2(=O)=O	-59	0	-3	120
COc1ccc2c3c([nH]c2c1)[C@H](CO)N(Cc1ccccc1F)CC31CN(C(=O)C2CCOCC2)C1	-56	0	.	.
O=C(c1ccc2c(c1)OCO2)N1CC(=O)N2[C@H](CO)[C@H](c3ccc(C#Cc4ccccc4)cc3)[C@H]2C1	-82*	-3	.	.
OCCN(Cc1ccccc1)c1ncnc2c1sc1nc(N3CCOCC3)c3c(c12)CCCC3	.	.	0	.
COc1ccc(NC(=O)CN(c2ccccc2F)S(C)(=O)=O)cc1Cl	.	.	0	.
CN(C)c1ccc2c(c1)[C@H]1C[C@H](CC(=O)N3CCCCC3)O[C@H](CO)[C@H]1O2	13	31*	.	.
COc1ccc(NC(=O)Nc2ccc3c(c2)C(=O)N([C@H](C)CO)C[C@H](C)[C@@H](CN(C)C(=O)Nc2cccc4ccccc24)OCCCC[C@H](C)O3)cc1	-15	0	.	35
Cc1ccc(S(=O)(=O)N(C)C[C@@H]2OCCCC[C@@H](C)Oc3ccc(NS(=O)(=O)c4cccs4)cc3C(=O)N([C@H](C)CO)C[C@@H]2C)cc1	-56	0	.	61
COC(=O)C1C(=O)c2c([nH]c(C(=O)OC(C)C)c2C)CC1C (configuration not stated)	.	.	0	.
C[C@@H]1CN([C@@H](C)CO)S(=O)(=O)c2ccc(-c3cncnc3)cc2O[C@@H]1CN(C)Cc1ccccc1	0	3	0	62
CCn1c(SCC(=O)O)nnc1-c1c[nH]c2ccccc12	.	.	0	.
C[C@@H]1CCCCO[C@H](CN(C)Cc2ccc(C(F)(F)F)cc2)[C@@H](C)CN([C@@H](C)CO)C(=O)c2cc(NC(=O)Nc3ccccc3)ccc2O1	-82*	0	.	70
Cc1ccc(S(=O)(=O)Nc2ccc3c(c2)C(=O)N([C@@H](C)CO)C[C@H](C)[C@@H](CN(C)C(=O)Nc2ccc(C(F)(F)F)cc2)OCCCC[C@H](C)O3)cc1	-82*	-1	7	94
COc1ccc2c3c(n(C)c2c1)[C@@H](CO)N(C(=O)c1ccc(F)cc1)CC31CN(CC2CCOCC2)C1	-88*	-1	.	.
COc1ccccc1C#Cc1cnc2c(c1)C(=O)N([C@@H](C)CO)C[C@H](C)[C@H](CN(C)C)O2	-25	29*	-1	75
C[C@@H]1CN([C@@H](C)CO)S(=O)(=O)c2ccc(-c3ccc(F)cc3)cc2O[C@H]1CN(C)CC1CC1	-25	.	0	.
Cc1ccc(-n2nnnc2SCC(=O)c2ccc(O)c(O)c2)cc1	.	.	0	.
Cc1ccc(O)c(/C=N/NC(=O)CCCCCCC(=O)Nc2ccccc2O)c1	.	.	0	.
COc1ccccc1S(=O)(=O)N(C)C[C@H]1OCc2ccccc2-c2c(n(C)c3ccccc23)C(=O)N([C@@H](C)CO)C[C@@H]1C	-87*	-4	.	72
SMILES	Pf Dd2 growth	GASC1 inh	IDH1 R132H inh	T cruzi growth
C[C@@H]1CN([C@@H](C)CO)C(=O)Cc2cc(NC(=O)CCCCCC(=O)Nc3ccccc3N)ccc2O[C@H]1CN(C)S(=O)(=O)c1ccc(Cl)cc1	-64	-1	-5	-6
C[C@@H]1CCCCO[C@H](CN(C)Cc2ccc(C(F)(F)F)cc2)[C@H](C)CN([C@@H](C)CO)C(=O)c2cc(NC(=O)Nc3ccc4c(c3)OCO4)ccc2O1	-80	-2	-2	83
C/C=C/c1ccc2c(c1)[C@H]1[C@H](CCN1C(=O)c1ccc3c(c1)OCO3)[C@H](CO)N2	-90*	0	.	.
Cc1ccc(S(=O)(=O)N(C)C[C@H]2OCCCC[C@H](C)Oc3ccc(NC(=O)C4CCCCC4)cc3C(=O)N([C@@H](C)CO)C[C@H]2C)cc1	-89*	0	.	63
Cn1c(SCC(=O)Nc2ccc3c(c2)oc2ccccc23)nc2ccccc2c1=O	.	.	0	.
C[C@@H]1CCCCO[C@H](CN(C)C(=O)Nc2ccc(C(F)(F)F)cc2)[C@H](C)CN([C@@H](C)CO)C(=O)c2cc(NC(=O)C3CCCCC3)ccc2O1	-83*	0	.	94
COc1cccc(C#Cc2cnc3c(c2)C(=O)N([C@H](C)CO)C[C@H](C)[C@H](CN(C)C(=O)C2CCOCC2)O3)c1	-13	5	1	.
COc1ccc2c3c(n(C)c2c1)[C@@H](CO)N(C(=O)Nc1ccc(F)cc1)CC31CCN(Cc2cccnc2)CC1	-89*	1	.	.
C[C@@H]1CN([C@H](C)CO)C(=O)c2c(c3ccccc3n2C)-c2ccccc2CO[C@@H]1CN(C)S(=O)(=O)c1ccc(C#N)cc1	-39	1	1	-12
CO[C@@H]1CN(C)C(=O)c2ccc(NC(=O)c3ccccc3)cc2OC[C@H](C)N(C)C[C@@H]1C	.	19	89*	-10
Cc1ccc(S(=O)(=O)N(C)C[C@@H]2OCCCC[C@H](C)Oc3ccc(NC(=O)C4CCCCC4)cc3C(=O)N([C@H](C)CO)C[C@H]2C)cc1	-86*	0	.	82
O=C(CCN1CCCCC1)NCC[C@H]1CC[C@H](NC(=O)Cc2cccnc2)[C@H](CO)O1	10	75*	80*	15
CCc1nc(N2[C@H](C#N)[C@H](c3ccccc3-c3ccccc3F)[C@H]2CO)sc1C	-86*	-4	.	.
C[C@@H]1CCCCO[C@H](CN(C)Cc2ccc(Cl)c(Cl)c2)[C@@H](C)CN([C@@H](C)CO)C(=O)c2cc(NC(=O)Nc3ccc4c(c3)OCO4)ccc2O1	-91*	-5	.	65
C[C@@H]1CCCCO[C@@H](CN(C)S(=O)(=O)c2ccc(Cl)cc2)[C@@H](C)CN([C@@H](C)CO)C(=O)c2cc(NC(=O)Nc3ccc(C(F)(F)F)cc3)ccc2O1	-83*	-2	.	55
Cc1ccc(S(=O)(=O)N(C)C[C@@H]2OCCCC[C@H](C)Oc3ccc(NC(=O)C4CCCCC4)cc3C(=O)N([C@@H](C)CO)C[C@H]2C)cc1	-85*	-1	.	75
O=C(CSC1CC(=O)N(c2ccccc2)C1=O)Nc1ccccc1F (configuration not stated)	.	.	0	.
C[C@@H]1CN([C@@H](C)CO)S(=O)(=O)c2ccc(-c3ccccc3)cc2O[C@H]1CN(C)Cc1ccccc1	-66	1	3	84
CCCC(=O)Nc1ccc2c(c1)OC[C@@H](C)N(Cc1cc(F)ccc1F)C[C@@H](C)[C@H](OC)CN(C)C2=O	-86*	1	0	29
C[C@H]1CCCCO[C@@H](CN(C)S(=O)(=O)c2ccc(Cl)cc2)[C@@H](C)CN([C@@H](C)CO)C(=O)c2cc(NS(=O)(=O)c3ccccc3)ccc2O1	-83*	.	.	.
COc1cccc(-c2ccc3c(c2)[C@@H]2[C@@H](CCN2S(=O)(=O)c2ccc(F)cc2)[C@@H](CO)N3C)c1	-20	-2	.	80

Assay outcomes deposited in PubChem by Broad Institute.
